The results in this text go back to ChEMBL document CHEMBL2169868, “Flavone-based novel antidiabetic and antidyslipidemic agents” (J Med Chem, 2012).

The subject of data set [1] is Mus musculus. Description: Antidiabetic activity in diabetic C57BL/KsJ db/db mouse model assessed as improvement in glucose tolerance in hyperglycemia at 3 mg/kg, po measured 2 hrs post dose. It counts as functional.
In data set [2] the test system is Mus musculus. The experiment in a line: Antidyslipidemic activity in diabetic C57BL/KsJ db/db mouse model assessed as increase in plasma HDL-C/cholesterol ratio at 25 mg/kg, po qd for 10 days. Format: functional. Put shortly: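 db/db mice (blood glucose 200−350, TG 170−250, cholesterol 170−250, HDL-C 32−40 mg/dL) dosed orally at 25 mg/kg daily for 10 days; retro-orbital blood taken on day 11 for plasma TG, cholesterol and HDL-C (and HDL-C/CHOL ratio); mean % change versus vehicle control, 5 mice per group; Student t test.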

The subject of data set [3] is Syrian golden hamster. The experiment in a line: Antidyslipidemic activity in high fructose and high-fat diet fed dyslipidemic Syrian golden hamster model assessed as reduction in triglyceride level at 25 mg/kg/day for 7 days. It counts as functional, Mesocricetus auratus. More on the design: scale not given: the % may be the effect or the level left. The procedure, abridged:
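HFD-fed Syrian golden hamsters, six per group, fed a high-fructose diet. Oral dosing in 1% gum acacia for 7 days. Sham group received vehicle. Plasma TG was measured and body weight tracked. Results given as % change versus HFD control.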

A short description of data set [4]: Oral bioavailability in Sprague-Dawley rat at 25 mg/kg by LC-MS/MS method. Format: ADME, organism-based. The following applies: in vivo. Put shortly: (§1)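 Male Sprague−Dawley rats given a single 25 mg/kg oral dose (aqueous 0.5% methyl cellulose suspension for one compound). Blood drawn from 0.08 to 48 h. LC-MS/MS, linear range 0.78−400 ng/mL.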
In data set [5] the test system is Syrian golden hamster. The experiment in a line: Antidyslipidemic activity in high fructose and high-fat diet fed dyslipidemic Syrian golden hamster model assessed as reduction in glycerol level at 10 mg/kg/day, po for 7 day, po. Format: functional, Mesocricetus auratus. More on the design: scale not given: the % may be the effect or the level left. Put shortly: (§2)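 Syrian golden hamsters fed high-fructose high-fat diet; oral dosing in 1% gum acacia at 10, 30, 100 mg/kg (or 25 mg/kg) for 7 days, sham control given vehicle; plasma TG, cholesterol, LDL-C, HDL-C, glycerol and NEFA (kits), lipoprotein lipase activity and body weight; % change versus HFD control, six hamsters per group.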

A short description of data set [6]: Tmax in Sprague-Dawley rat at 25 mg/kg, po by LC-MS/MS method. Format: ADME, organism-based. More on the design: dose 25 mg/kg, route oral. The following applies: in vivo. The procedure, abridged:
as §1

Data set [7] concerns Syrian golden hamster. Description: Antidyslipidemic activity in high fructose and high-fat diet fed dyslipidemic Syrian golden hamster model assessed as reduction in triglyceride level at 10 mg/kg/day, po for 7 day, po. Format: functional, Mesocricetus auratus. More on the design: scale not given: the % may be the effect or the level left. The procedure, abridged: as §2
Data set [8] concerns Syrian golden hamster. The experiment in a line: Antidyslipidemic activity in high fructose and high-fat diet fed dyslipidemic Syrian golden hamster model assessed as reduction in LDL-cholesterol level at 10 to 100 mg/kg/day for 7 days. The following applies: Mesocricetus auratus. It counts as functional, organism-based. Put shortly: as §2
Data set [9] has as its system Mus musculus. The experiment in a line: Antidiabetic activity in po dosed diabetic C57BL/KsJ db/db mouse model assessed as reduction in postprandial glucose level in hyperglycemia measured 2 hrs post dose. It counts as functional. Put shortly:
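db/db mice (C57BL/KsJ, 12−18 weeks, 40−50 g; selected by glucose 200−350 mg/dL) dosed orally daily for 10 consecutive days at 1, 3, 10, 25 or 50 mg/kg; postprandial blood glucose profile recorded on day 6 with food access interrupted; mean % change versus vehicle in 5 animals per group; Student t test.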

Data set [10] relates to Syrian golden hamster. Description: Antidyslipidemic activity in high fructose and high-fat diet fed dyslipidemic Syrian golden hamster model assessed as increase in HDL-cholesterol level at 25 mg/kg/day for 7 days. It counts as functional, Mesocricetus auratus.
Data set [11] deals with Syrian golden hamster. The experiment in a line: Antidyslipidemic activity in high fructose and high-fat diet fed dyslipidemic Syrian golden hamster model assessed as reduction in NEFA level at 10 mg/kg/day, po for 7 day, po. It counts as functional, Mesocricetus auratus. More on the design: scale not given: the % may be the effect or the level left. The procedure, abridged: as §2

Data set [12] can be described thus: Mean residence time in Sprague-Dawley rat at 2.5 mg/kg, iv by LC-MS/MS method. Format: ADME, organism-based. More on the design: dose 2.5 mg/kg, route intravenous. The following applies: in vivo. Put shortly: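 Male Sprague−Dawley rats given a single 2.5 mg/kg iv dose; one formulation was DMF/PG/water (2:4:4), 0.2 μ filtered. Blood drawn from 0.08 to 48 h. Plasma assayed by LC-MS/MS with linear range 0.78−400 ng/mL.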

For `CC(C)(C)NC[C@H](O)COc1ccc2c(=O)cc(-c3cc(OCc4ccccc4)cc(OCc4ccccc4)c3)oc2c1`, the Activity was 35.1% with Mus musculus [1]; 34.7% in the data set with Syrian golden hamster [3]; 14.4% in the data set on Syrian golden hamster [5]; 21.2% in the data set on Syrian golden hamster [7]; “Dose-dependent effect” in the data set on Syrian golden hamster [8]; 20.5% with Syrian golden hamster [10]. Further, in the data set with Syrian golden hamster [11], the Activity was 13.1%. In addition, the “Percent increase in HDL-C/cholesterol ratio vs vehicle” value in the data set on Mus musculus [2] was determined as 92.5. This compound also showed a bioavailability in [4] of 27%. The Tmax in [6] amounted to 8 h. For the same compound, in the data set with Mus musculus [9], the ED50 came to 1.72 mg/kg. The compound further yielded an MRT in data set [12] of 13.5 h.

A word on the bioavailability: it is dose-corrected exposure relative to a reference, in per cent. Broadly, the Tmax is the time from dosing to the highest level. The ED50 is the dose that gives a 50% effect, or the effect in half of the subjects. Usually MRT stands for the average time that molecules of a dose stay in the body.
